1 compound from PubChem BioAssay AID2378 (NMMLSC, 2010) can be followed below.

The experiment addresses Cell division control protein 42 homolog (Homo sapiens) (UniProt P60953). In words: compound effect on Cdc42 GTP saturation binding, late-stage follow-up, mechanism study for Ras-family GTPase inhibitor project, biochemical, EDTA buffer, varying GTP (AID 2378). The following applies: GST-Cdc42 beads, BODIPY-GTP binding, flow cytometry. The essentials:
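Test system: GST-Cdc42 on glutathione beads / Quantity: 4 µM GST-Cdc42 for bead loading / Doses: 10 µM compound, single dose / Times: 4 °C overnight capture, 2 min pre-incubation / Technique: flow cytometry measurement of bead-associated BODIPY-GTP fluorescence / Read-out basis: Bmax and Kd from one-site binding fit / Controls: DMSO vehicle reference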

Sequence of Cell division control protein 42 homolog (Homo sapiens) (P60953 whole entry, looked up): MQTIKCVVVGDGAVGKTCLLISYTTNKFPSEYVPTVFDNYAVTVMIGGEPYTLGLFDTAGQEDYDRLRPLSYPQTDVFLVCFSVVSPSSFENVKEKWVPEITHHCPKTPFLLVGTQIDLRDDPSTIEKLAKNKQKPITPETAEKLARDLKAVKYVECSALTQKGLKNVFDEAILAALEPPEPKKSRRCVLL

For the compound `COc1ccc(C2CC(c3ccccc3)=NN2c2ccc(S(N)(=O)=O)cc2)cc1` (configuration not stated), where the note is “at 10 µM, stronger effect = lower value”, the Bmax with compound was 19800. Also, for the setting “measured here: GTP Kd with compound”, the Kd is 46.4 nM.
